Results as given in ChEMBL document CHEMBL4014350, “Alkoxyurea-Based Histone Deacetylase Inhibitors Increase Cisplatin Potency in Chemoresistant Cancer Cell Lines” (J Med Chem, 2017).
Activity calls are given as the source filed them. The rule behind the calls is not given here.

Key:
CAL-27 [1] = assay: Potentiation of cisplatin-induced apoptosis in human CAL27 cells at 0.5 uM preincubated for 48 hrs followed by cisplatin treatment for 6 hrs measured after 24 hrs by propidium iodide dye-based flow cytometry; type: functional, cell-based
[2] = target: T1, Histone deacetylase 1/6 (Homo sapiens) (UniProt Q13547+Q9UBN7); assay: Inhibition of HDAC1/HDAC6 in human Cal27CisR cells assessed as potentiation of 3.16 uM cisplatin-induced cytotoxicity by measuring combination index at 1500 nM preincubated for 48 hrs followed by cisplatin treatment measured after 72 hrs by MTT assay
CAL-27 [3] = assay: Potentiation of 1 uM cisplatin-induced cytotoxicity against human CAL27 cells assessed as decrease in cell viability by measuring combination index at 900 uM preincubated for 48 hrs followed by cisplatin treatment measured after 72 hrs by MTT assay; type: functional
In short: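 HDAC inhibitor was added 48 h before cisplatin, then cells were exposed to cisplatin for 72 h and viability was read by MTT assay. Combination index was computed by the Chou–Talalay method: CI > 1 is antagonism, CI = 1 additive, CI < 0.9 synergism. Points with fraction affected below 0.20 were flagged.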

CAL-27 [4] = assay: Potentiation of 0.5 uM cisplatin-induced cytotoxicity against human CAL27 cells assessed as decrease in cell viability by measuring combination index at 900 uM preincubated for 48 hrs followed by cisplatin treatment measured after 72 hrs by MTT assay; type: functional
In short: (§1)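 Cal27 and cisplatin-resistant Cal27CisR cells were preincubated with the HDAC inhibitor for 48 h, then given cisplatin in combination. Viability was read by MTT after 72 h. The combination index was computed by the Chou–Talalay method: CI > 1 is antagonism, CI = 1 is additive, and CI < 0.9 is synergism. Points with fraction affected below 0.20 were flagged.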

CAL-27 [5] = assay: Potentiation of 1 uM cisplatin-induced cytotoxicity against human CAL27 cells assessed as decrease in cell viability by measuring combination index at 2000 uM preincubated for 48 hrs followed by cisplatin treatment measured after 72 hrs by MTT assay; type: functional; settings: in the assay text read “at 2000 nM” for “at 2000 uM”; in short: as §1
CAL-27 [6] = assay: Induction of apoptosis in human CAL27 cells at 0.5 uM for 48 hrs by propidium iodide dye-based flow cytometry; type: functional, cell-based
[7] = target: T1, Histone deacetylase 1/6 (Homo sapiens); assay: Inhibition of HDAC1/HDAC6 in human Cal27CisR cells assessed as potentiation of 5 uM cisplatin-induced cytotoxicity by measuring combination index at 1500 uM preincubated for 48 hrs followed by cisplatin treatment measured after 72 hrs by MTT assay; type: cell-based; in short: as §1
[8] = target: T1, Histone deacetylase 1/6 (Homo sapiens); assay: Inhibition of HDAC1/HDAC6 in human Cal27CisR cells assessed as potentiation of 20 uM cisplatin-induced cytotoxicity by measuring combination index at 1500 nM preincubated for 48 hrs followed by cisplatin treatment measured after 72 hrs by MTT assay
[9] = target: T1, Histone deacetylase 1/6 (Homo sapiens); assay: Inhibition of HDAC1/HDAC6 in human Cal27CisR cells assessed as potentiation of 5 uM cisplatin-induced cytotoxicity by measuring combination index at 900 uM preincubated for 48 hrs followed by cisplatin treatment measured after 72 hrs by MTT assay; type: cell-based; in short: as §1
[10] = target: T1, Histone deacetylase 1/6 (Homo sapiens); assay: Inhibition of HDAC1/HDAC6 in human Cal27CisR cells assessed as potentiation of 20 uM cisplatin-induced cytotoxicity by measuring combination index at 2000 nM preincubated for 48 hrs followed by cisplatin treatment measured after 72 hrs by MTT assay
CAL-27 [11] = assay: Potentiation of 0.316 uM cisplatin-induced cytotoxicity against human CAL27 cells assessed as decrease in cell viability by measuring combination index at 900 uM preincubated for 48 hrs followed by cisplatin treatment measured after 72 hrs by MTT assay; type: functional; settings: in the assay text read “at 900 nM” for “at 900 uM”; in short: as §1
[12] = target: T1, Histone deacetylase 1/6 (Homo sapiens); assay: Inhibition of HDAC1/HDAC6 in human Cal27CisR cells assessed as potentiation of 1 uM cisplatin-induced cytotoxicity by measuring combination index at 900 uM preincubated for 48 hrs followed by cisplatin treatment measured after 72 hrs by MTT assay; type: cell-based
In short: (§2)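 Cal27CisR cells preincubated 48 h with the HDAC inhibitor, then exposed to cisplatin for 72 h. Viability read by MTT. Combination index calculated by the Chou–Talalay method: CI > 1 antagonism, CI = 1 additive, CI < 0.9 synergism. Points with fraction affected below 0.20 are flagged. Values are the mean of three experiments.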

[13] = target: T1, Histone deacetylase 1/6 (Homo sapiens); assay: Inhibition of HDAC1/HDAC6 in human Cal27CisR cells assessed as potentiation of 10 uM cisplatin-induced cytotoxicity by measuring combination index at 900 nM preincubated for 48 hrs followed by cisplatin treatment measured after 72 hrs by MTT assay
[14] = target: T1, Histone deacetylase 1/6 (Homo sapiens); assay: Inhibition of HDAC1/HDAC6 in human Cal27CisR cells assessed as potentiation of 1 uM cisplatin-induced cytotoxicity by measuring combination index at 2000 uM preincubated for 48 hrs followed by cisplatin treatment measured after 72 hrs by MTT assay; type: cell-based; in short: as §2
[15] = target: T1, Histone deacetylase 1/6 (Homo sapiens); assay: Inhibition of HDAC1/HDAC6 in human Cal27CisR cells assessed as potentiation of cisplatin-induced apoptosis at 1 uM preincubated for 48 hrs followed by cisplatin treatment for 6 hrs measured after 24 hrs by propidium iodide dye-based flow cytometry (reference value: 20.3%); type: cell-based; set-up: scale not given: the % may be the effect or the level left
CAL-27 [16] = assay: Potentiation of 0.5 uM cisplatin-induced cytotoxicity against human CAL27 cells assessed as decrease in cell viability by measuring combination index at 1000 uM preincubated for 48 hrs followed by cisplatin treatment measured after 72 hrs by MTT assay; type: functional; in short: as §1
CAL-27 [17] = assay: Potentiation of 0.5 uM cisplatin-induced cytotoxicity against human CAL27 cells assessed as decrease in cell viability by measuring combination index at 1500 uM preincubated for 48 hrs followed by cisplatin treatment measured after 72 hrs by MTT assay; type: functional; in short: as §1
[18] = target: T1, Histone deacetylase 1/6 (Homo sapiens); assay: Inhibition of HDAC1/HDAC6 in human Cal27CisR cells assessed as potentiation of 5 uM cisplatin-induced cytotoxicity by measuring combination index at 2000 uM preincubated for 48 hrs followed by cisplatin treatment measured after 72 hrs by MTT assay; type: cell-based; in short: as §1

T1 sequence (Q13547 whole entry, looked up): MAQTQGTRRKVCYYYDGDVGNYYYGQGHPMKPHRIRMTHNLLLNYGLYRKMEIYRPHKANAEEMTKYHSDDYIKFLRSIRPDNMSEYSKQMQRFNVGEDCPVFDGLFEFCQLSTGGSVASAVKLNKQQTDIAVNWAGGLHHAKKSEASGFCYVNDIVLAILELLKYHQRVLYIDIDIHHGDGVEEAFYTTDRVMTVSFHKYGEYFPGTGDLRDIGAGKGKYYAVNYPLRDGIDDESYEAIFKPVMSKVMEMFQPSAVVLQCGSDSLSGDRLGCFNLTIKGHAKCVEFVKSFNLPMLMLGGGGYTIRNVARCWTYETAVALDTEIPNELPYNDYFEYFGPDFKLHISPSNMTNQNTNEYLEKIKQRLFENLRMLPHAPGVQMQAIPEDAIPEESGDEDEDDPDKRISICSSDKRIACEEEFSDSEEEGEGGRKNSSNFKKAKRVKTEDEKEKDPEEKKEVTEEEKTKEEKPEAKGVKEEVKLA
T1 sequence (Q9UBN7 whole entry, looked up): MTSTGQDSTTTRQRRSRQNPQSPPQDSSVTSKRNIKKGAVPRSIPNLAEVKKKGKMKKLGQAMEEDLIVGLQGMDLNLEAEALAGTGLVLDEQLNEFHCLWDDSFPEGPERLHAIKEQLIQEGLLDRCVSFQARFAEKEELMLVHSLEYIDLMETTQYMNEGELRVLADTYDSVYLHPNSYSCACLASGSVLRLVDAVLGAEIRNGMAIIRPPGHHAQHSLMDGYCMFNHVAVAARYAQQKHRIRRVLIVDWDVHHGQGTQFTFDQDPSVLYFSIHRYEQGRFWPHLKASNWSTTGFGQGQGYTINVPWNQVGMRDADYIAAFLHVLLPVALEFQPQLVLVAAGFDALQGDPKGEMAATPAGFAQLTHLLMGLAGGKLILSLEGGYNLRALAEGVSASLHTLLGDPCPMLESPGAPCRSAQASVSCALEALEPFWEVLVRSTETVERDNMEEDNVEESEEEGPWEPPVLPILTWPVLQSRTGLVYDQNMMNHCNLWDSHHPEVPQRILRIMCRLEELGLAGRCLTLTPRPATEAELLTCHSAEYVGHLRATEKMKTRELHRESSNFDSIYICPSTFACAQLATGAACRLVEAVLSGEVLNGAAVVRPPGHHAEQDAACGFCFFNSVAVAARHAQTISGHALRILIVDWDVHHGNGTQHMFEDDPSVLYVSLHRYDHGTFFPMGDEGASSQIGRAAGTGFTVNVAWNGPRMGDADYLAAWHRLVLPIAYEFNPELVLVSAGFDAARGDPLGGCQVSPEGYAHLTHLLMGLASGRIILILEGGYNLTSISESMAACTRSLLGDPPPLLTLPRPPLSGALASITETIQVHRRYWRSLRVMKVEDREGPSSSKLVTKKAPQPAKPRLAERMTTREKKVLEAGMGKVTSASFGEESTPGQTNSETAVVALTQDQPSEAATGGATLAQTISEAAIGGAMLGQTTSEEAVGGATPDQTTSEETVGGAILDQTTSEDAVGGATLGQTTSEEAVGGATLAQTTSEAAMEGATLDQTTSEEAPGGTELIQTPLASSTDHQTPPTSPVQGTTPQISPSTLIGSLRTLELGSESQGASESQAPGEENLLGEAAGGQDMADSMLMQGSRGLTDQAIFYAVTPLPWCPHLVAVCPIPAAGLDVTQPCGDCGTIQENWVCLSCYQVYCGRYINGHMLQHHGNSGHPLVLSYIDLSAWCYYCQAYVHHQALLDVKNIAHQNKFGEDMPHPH

Row | Structure (SMILES) | Activity (CAL-27 [1]) | CI [2] | CI (CAL-27 [3]) | CI (CAL-27 [4]) | CI (CAL-27 [5]) | Activity (CAL-27 [6]) | CI [7] | CI [8] | CI [9] | CI [10] | CI (CAL-27 [11]) | CI [12] | CI [13] | CI [14] | Activity [15] [%] | CI (CAL-27 [16]) | CI (CAL-27 [17]) | CI [18]
1 | COc1cc(NC(=O)NOCCCCCC(=O)NO)c2nccc(C)c2c1 | Active | – | – | – | – | – | – | – | – | – | – | – | – | – | – | – | – | –
2 | COc1cc(NC(=O)NOCCCCCC(=O)NO)c2ncccc2c1 | – | 0.52 | 0.54 | 0.6 | 0.75 | inactive | 0.47 | 0.62 | 0.52 | 0.68 | 0.77 | < 0.2 | 0.43 | 0.82 | 56.3 | 0.67 | 0.74 | 0.59
